Measurements as given in publication PMC3544189 (ACS medicinal chemistry letters, 2012).
Entries after “also recorded” stand apart in the source; their conditions may differ.

Assays:
proteasome [1] = conditions: cited from earlier work
[2] = target: PA28-activated proteasome; experiment: Inhibition of PA28-activated proteasome by Aβ1-42; assay type: biochemical; conditions: PA28 1.8 μg/ml
proteasome [3] = conditions: cited from earlier work; remark: listed apart in the source
[4] = test system: chymotrypsin-like activity of human 20S proteasome; assay type: biochemical; conditions: for Proteasome activation (in words): chymotrypsin-like activity, absence of PA28
In short: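 Without PA28, proteasome was exposed to test compound. Chymotrypsin-like activity was followed by cleavage of the fluorogenic substrate Suc-LLVY-AMC, read in relative fluorescence units against a proteasome-plus-substrate background. EC50 was the concentration raising activity to 50% of its maximum level. Values are mean ± SD of three independent experiments.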

[5] = test system: PA28-activated proteasome inhibited by Aβ1-42; experiment: Antagonism of Aβ1-42 inhibition of PA28-activated proteasome by compound 2; assay type: biochemical; conditions: compound 2 at 14, 28, 56 μM; Aβ1-42 10 μg/ml; PA28 1.8 μg/ml
proteasome [6] = conditions: cited from earlier work; remark: listed apart in the source
[7] = test system: chymotrypsin-like proteasome activity (20S proteasome + PA28); experiment: Inhibition of chymotrypsin-like proteasome activity in the presence of PA28; assay type: biochemical, human
In short: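 The proteasome was activated by the cellular activator PA28 and then exposed to test compound. Chymotrypsin-like activity was read by Suc-LLVY-AMC fluorescence, with proteasome plus substrate as background. IC50 was the concentration inhibiting PA28-present chymotrypsin-like activity by 50%. Values are mean ± SD of three independent experiments.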

| Molecule | Proteasome activation (in words) [4] | Proteasome inhibition (in words) [7] | also measured |
| --- | --- | --- | --- |
| CCCCCCCCCCCCOS(=O)(=O)[O-].[Na+] [SDS] |  |  | Concentration reported for proteasome activation (proteasome [1]): 0.05% |
| Aβ1-42: amyloid beta peptide 1-42, the likely pathogenic form of Aβ |  |  | Inhibition of PA28-activated proteasome (in words) [2]: inhibited the proteasome in a dose dependent manner |
| polylysine |  |  | Concentration reported for proteasome activation (proteasome [1]): 1 mg/mL |
| CN(C)c1ccc2nc3ccc(=[N+](C)C)cc-3sc2c1 [methylene blue] |  |  | Enhancement of proteasome activity (in words) (proteasome [3]): slightly enhance proteasome activity |
| COC(=O)CC[C@@H](C)[C@H]1CC[C@H]2[C@@H]3CC[C@@H]4C[C@H](OC(=O)CCCCCC(=O)O)CC[C@]4(C)[C@H]3CC[C@]12C [Compound 2, 3α-O-pimeloyl-lithocholic acid methyl ester] | active in proteasome activation |  | Antagonism of Aβ1-42-mediated proteasome inhibition (in words) [5]: antagonized the Aβ1-42-mediated proteasome inhibition in a dose dependent manner; also recorded: potently antagonized; also recorded: completely reverse; Proteasome inhibition in previous study (in words) (proteasome [6]): inactive in proteasome inhibition |
| C/C=C1/[C@H](O[C@@H]2O[C@H](CO)[C@@H](O)[C@H](O)[C@H]2O)OC=C(C(=O)OC)[C@H]1CC(=O)OCCc1ccc(O)c(O)c1 [Oleuropein, reference compound] | did not show any significant activity; also recorded: did not activate the proteasome |  | Proteasome activation over background proteasome activity (proteasome [1]; absence of cellular proteasome activators): approximately 1.5 fold; Concentration reported to enhance proteasome activities in vitro (proteasome [1]): 0.5 µg/mL |
| CNC(=O)CC[C@@H](C)[C@H]1CC[C@H]2[C@@H]3CC[C@@H]4C[C@H](OC(=O)CCCCCC(=O)O)CC[C@]4(C)[C@H]3CC[C@]12C [Compound 4] | completely abrogated the proteasome activation activity |  |  |
| CCOC(=O)CC[C@@H](C)[C@H]1CC[C@H]2[C@@H]3CC[C@@H]4C[C@H](OC(=O)CCCCCC(=O)O)CC[C@]4(C)[C@H]3CC[C@]12C [Compound 3] | completely abrogated the proteasome activation activity |  |  |
| COC(=O)CC[C@@H](C)[C@H]1CC[C@H]2[C@@H]3CC[C@@H]4C[C@@H](N)CC[C@]4(C)[C@H]3CC[C@]12C [Compound 9, 3-β-amino-lithocholic acid methyl ester] | did not activate the proteasome | inhibited the proteasome |  |
| COC(=O)CC[C@@H](C)[C@H]1CC[C@H]2[C@@H]3CC[C@@H]4C[C@@H](NC(=O)CCCCCC(=O)O)CC[C@]4(C)[C@H]3CC[C@]12C [Compound 7] | did not activate the proteasome | inhibited the proteasome |  |
| COC(=O)CC[C@@H](C)[C@H]1CC[C@H]2[C@@H]3CC[C@@H]4C[C@H](NC(=O)CCCCCC(=O)O)CC[C@]4(C)[C@H]3CC[C@]12C [Compound 6] |  |  | Increase of proteasome activation activity relative to compound 2 ([4]; C3 amide versus C3 ester): approximately two-fold |
| C[C@H](CCC(=O)O)[C@H]1CC[C@H]2[C@@H]3CC[C@@H]4C[C@H](O)CC[C@]4(C)[C@H]3CC[C@]12C [Lithocholic acid, lithocholic acid, reference compound] | did not activate the proteasome | weak proteasome inhibitor |  |
| COC(=O)CC[C@@H](C)[C@H]1CC[C@H]2[C@@H]3CC[C@@H]4C[C@@H](OC(=O)CCCCCC(=O)O)CC[C@]4(C)[C@H]3CC[C@]12C [Compound 5] | did not activate the proteasome | inhibited the proteasome |  |
